From article PMC4714953 (Antiviral therapy, 2015)
Where two headings read alike, the source gives them in different places.

Columns and labels:
[1] = Hepatic vaniprevir concentration by core needle biopsy; type: in vivo, human; conditions: for concentration at 12 h / Kp at 6 h: human, liver, oral, mean; for concentration at 12 h: Liver concentration C12h, mean (one subject), 12 h post-dose day 4; for Kp at 6 h: Liver:plasma ratio C6h, 6 h post-dose day 4
Method in brief: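 Genotype 1 chronic HCV patients (n=3), non-cirrhotic, treatment-experienced, fixed sequence: 600 mg twice daily days 1–3 and a single dose on day 4, then after at least 30 days off drug, 300 mg on the same schedule. Ultrasound-guided core needle biopsy of the right hepatic lobe 6 or 12 h after the day-4 dose. Tissue weighed, stored at −70°C, homogenized in human EDTA plasma, extracted liquid–liquid at acidic pH, then LC-MS/MS (0.1–200 µg/g). Liver/plasma ratio calculated.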

[2] = Plasma vaniprevir pharmacokinetics; type: in vivo, human; conditions: for AUC(0-t) / Cmax / Tmax / half-life / concentration at 12 h: human, plasma, oral
Method in brief: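 Same patients and fixed-sequence regimen: 600 mg then 300 mg twice daily days 1–3, single dose on day 4, at least 30-day washout between periods. Day-4 plasma over the 12-h dosing interval. LC-MS/MS, linear 1–1,000 ng/ml, CV under 10%, accuracy within ±10.0%. AUC0–12, Cmax, C12h, Tmax and t½ derived using nominal times. Tmax as median (min–max), t½ as harmonic mean ±pseudo sd.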

[3] = cited from earlier work; for AUC0–12: plasma
[4] = system: liver organic anion-transporting polypeptides; conditions: cited from earlier work
[5] = system: HCV RNA; experiment: Decline of HCV RNA in patients on vaniprevir; type: in vivo; conditions: genotype 1 chronic HCV patients
[6] = rat, dog and rhesus monkey; cited from earlier work
[7] = chimpanzees, 10 mg/kg oral, cited from earlier work
[8] = 300 mg to 600 mg twice daily, day 4

CC[C@@H]1C[C@]1(NC(=O)[C@@H]1C[C@@H]2CN1C(=O)[C@H](C(C)(C)C)NC(=O)OCC(C)(C)CCCCc1cccc3c1CN(C3)C(=O)O2)C(=O)NS(=O)(=O)C1CC1 [vaniprevir]
concentration at 12 h ([1]; 300 mg, 300 mg twice daily): 29400 nM
Kp at 6 h ([1]; 300 mg, 300 mg twice daily): 166
concentration at 12 h ([1]; 600 mg, 600 mg twice daily): 53700 nM
Kp at 6 h ([1]; 600 mg, 600 mg twice daily): 67.3
Hepatic concentrations, 600 mg versus 300 mg twice daily regimen ([1]; mean liver concentrations at 6 and 12 h post-dose): twofold higher
Increase in plasma AUC0–12 with a twofold increase in dose [2, 8]: approximately fivefold
Increase in plasma C12h with a twofold increase in dose [2, 8]: approximately sevenfold
Increase in plasma Cmax with a twofold increase in dose [2, 8]: approximately fivefold
AUC(0-t) ([2]; 300 mg): 10.6 µM·h
Cmax ([2]; 300 mg): 2600 nM
Tmax ([2]; 300 mg): 2 h
half-life ([2]; 300 mg): 6.3 ± 1.4 h
concentration at 12 h ([2]; 300 mg, C12 h, plasma trough, day 4, 300 mg twice daily, n=3, arithmetic mean ±SD [CV%]): 160 nM
concentration at 12 h ([2]; 300 mg, Plasma concentration C12h, mean, mean (one subject, Table 1), 300 mg twice daily, 12 h post-dose day 4): 120 nM
AUC(0-t) ([2]; 600 mg): 59.5 µM·h
Cmax ([2]; 600 mg): 13500 nM
Tmax ([2]; 600 mg): 3 h
half-life ([2]; 600 mg): 3.6 ± 1 h
concentration at 12 h ([2]; 600 mg, C12 h, plasma trough, day 4, 600 mg twice daily, n=3, arithmetic mean ±SD [CV%]): 1110 nM
concentration at 12 h ([2]; 600 mg, Plasma concentration C12h, mean, mean (one subject, Table 1), 600 mg twice daily, 12 h post-dose day 4): 190 nM
Plasma vaniprevir Tmax ([3]; humans): 1.5 to 3 h
AUC0–12 ([3]; 300 mg twice daily): 5.15 µM/h
AUC0–12 ([3]; 600 mg twice daily): 23.36 µM/h
Liver organic anion-transporting polypeptides transport in vitro [4]: saturated at high concentrations
Decline of HCV RNA by day 2 ([5]; 300 mg twice daily): approximately 3 log
Decline of HCV RNA by day 2 ([5]; 600 mg twice daily): approximately 4 log
Liver concentrations at 24 h post-dose [6]: 200 to 600 nM
Maximum liver concentration ([7]; reached at 12 h after dosing): 31 µM
Plasma AUC0–24 [7]: 5.2 µM/h
